# An excerpt weighted towards active compounds, which were near 1.9% of everything screened.
# NadD block – NadD (S. aureus) enzyme inhibition; purified NadD enzyme, colorimetric absorbance read-out; inhibition, % at 20 µM; AID 602399; 0.78% of 360,000 active; in the data active means inhibition above about 26%
# HCV core dimer – blocks dimerization of HCV core protein. AID 1899. inhibition, % at 5 µM. 0.33% of 300,000 active. TR-FRET GST/Flag-core106 dimerization, 1536-well;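 active means inhibition above the mean of all tested compounds plus 3 SD, set per screening campaign, cut at about 45% in these data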
#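 Assay system – GST-tagged and Flag-tagged HCV core protein residues 1-106 · Quantity – core106 proteins, GST 13.5 nM and Flag 17 nM · Benchmarks – unlabelled core106 and no-GST-core106 wells · Read-out basis – percent inhibition of core106 dimerization signal · Detection – time-resolved FRET, ex 340 nm, em 617 and 671 nm · Schedule – 4 h at 22.5 °C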
# Pemphigus Ab inh – blocks pemphigus antibody binding to human desmoglein-3 | P32926 | AID 588358 | DSG3-coupled beads, scFv-anti-DSG3-GFP binding, flow cytometry; active compounds read low | binding (percent of control), % at 10 µM | 0.48% of 310,000 active;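 active means binding more than 3 SD below its plate's average and above zero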;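 further: hits lower antibody fragment binding to DSG3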
# TbMetRS inhib – Trypanosoma brucei MetRS inhibition; purified T. brucei MetRS, ATP depletion, Kinase-Glo luminescence; inhibition, % at 11.9 µM; 0.4% of 360,000 active;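 active means inhibition above a per-plate cutoff of the control wells' mean inhibition plus 3 SD, cut at about 5.5% in these data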;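 further: 0% = DMSO wells median and 100% = median of wells with control inhibitor compound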
#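 System: purified T. brucei MetRS enzyme / Detection: Kinase-Glo luciferase luminescence reporting remaining unconsumed ATP / Medium: HEPES buffer with MgCl2, KCl, DTT, spermine, BSA, pyrophosphatase / Replication: singlicate, one well per compound / Evaluation: percent inhibition relative to median high and low control wells / Schedule: 2 h aminoacylation at 25 °C after 15 min preincubation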
# Rce1 inhib – blocks yeast Ras-converting enzyme; yeast membranes, quenched prenylated peptide cleavage fluorescence; calls only; 0.27% of 290,000 active;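 active means fall in fluorescence gain of 50% or more versus controls, with final raw signal at or below 3038400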;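 further: plate controls were neutral control wells for no effect and wells lacking membranes for full effect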
# The depositor's hits bear a star; i = inactive; . = not tested or not shown; + = active, no number.
SMILES,NadD block,HCV core dimer,Pemphigus Ab inh,TbMetRS inhib,Rce1 inhib
Clc1ccc2c(c1)C=Nc1c(NCc3ccccc3)ncnc1O2,8,-4,87,0,i
O=[N+]([O-])c1ccc(/C=N/Nc2ccc3ccccc3c2)o1,4,-9,120,-1,i
Cc1ccccc1C(=O)Nc1ccnn1C1CCN(CCCc2ccccc2)CC1,-1,.,105,0,i
Cc1ccccc1OCC(=O)Nc1ccccc1-c1ccccc1,4,2,8.5*,-1,i
COC(=O)c1ccc(CSc2nc3ccc(Cl)cc3[nH]2)o1,.,5,118,3,i
Nc1ccc2nc(-c3ccccc3)[nH]c2c1,-1,-18,99,-2,+
CC1=C(C(=O)OCc2ccccc2)C(c2ccccc2)NC(=O)N1CCCC(=O)O (configuration not stated),4,-1,98,0,i
Cc1cc(=O)n2ccccc2c1C#N,-1,2,99,0,+
CC1=CCC(C(=O)O)(C(=O)N/N=C/c2cccs2)C(c2ccc([N+](=O)[O-])cc2)C1 (configuration not stated),0,2,33*,-1,i
COc1ccc(C2Nc3ccccc3C(=O)N2Cc2ccco2)cc1COc1ccc(NC(C)=O)cc1 (configuration not stated),4,21,37*,-2,i
O=C(CCCN1C(=O)/C(=C/c2cccs2)SC1=S)NNC(=O)c1ccncc1,15,2,99,-1,i
CCOC(=O)c1cc2c(=O)n3cccc(C)c3nc2n(CCCOC)c1=NC(=O)c1cccnc1,1,0,102,0,i
Cc1ccc(P(=O)(c2ccc(C)cc2)[C@@H](NC(c2ccccc2)c2ccccc2)c2ccccc2)cc1,24,.,.,-1,.
COc1ccc(-n2c(C)cc(-c3csc(NC(=O)c4ccc(S(=O)(=O)N(C)C)cc4)n3)c2C)cc1,34*,53*,107,0,i
O=C(CN1C(=O)/C(=C/c2ccccc2)SC1=S)Nc1ncc(Cc2ccccc2)s1,25,54*,103,0,i
CCn1c(SCC(=O)Nc2nc(-c3ccc(C)cc3)cs2)nnc1-c1ccccc1,14,1,.,0,i
CCOc1ccc2nc3cc(NCc4ccc(OC)cc4)ccc3c(N)c2c1,47*,41,.,0,i
Cc1nc(C)c(C(=O)Nc2nc3c(C)cccc3s2)o1,14,54*,96,-1,.
CN(C)CCCN1C(=O)c2cccc3cccc(c23)C1=O,1,2,92,1,+
CCOC(=O)/C(C#N)=C\c1ccc(O)c(OC)c1,1,3,110,-1,i
COc1ccc(-c2cc(-c3n[nH]c(=S)n3-c3cccc4ccccc34)[nH]n2)cc1,26,12,106,1,i
COC(=O)c1ccc(CSc2nc3scc(-c4cccs4)c3c(=O)[nH]2)o1,34*,33,99,0,i
O=C(Nc1cccc(-c2csc(Nc3ccc(Cl)cc3)n2)c1)c1cc([N+](=O)[O-])cc(C(F)(F)F)c1,42*,38,97,0,i
Cc1ccc2c(c1)c1c3n2CC(=C2C(=O)OC(C)(C)OC2=O)NC3CCC1 (configuration not stated),30,46*,95,0,i
CC1(C)CC2CC(C)(CN2S(=O)(=O)c2ccc(N)cc2)C1 (configuration not stated),0,0,104,-1,+
SMILES,NadD block,HCV core dimer,Pemphigus Ab inh,TbMetRS inhib,Rce1 inhib
Cc1cccc(OCC(=O)Nc2ccc3c(c2)OCCO3)c1,0,0,69,0,.
Nc1nnc(CC(=O)N/N=C/c2ccc(-c3ccccc3Cl)o2)s1,13,23,89,3,i
CC1=NN(c2nc(-c3ccc(C)cc3)cs2)C(=O)C1N=Nc1ccc2ccccc2c1 (configuration not stated),44*,21,93,0,i
Clc1cccc(-c2ccc(/C=N/n3cnnc3)o2)c1,-6,-5,78,-1,i
Cc1ccc(OCCCCN2CCC(C)CC2)cc1,-1,-5,110,0,i
O=C(c1ccncc1)N1CCN(S(=O)(=O)c2ccccc2F)CC1,-3,.,98,0,.
Cc1cccc(Nc2ccccc2C(=O)OCC(=O)N(C)C2CCS(=O)(=O)C2)c1C (configuration not stated),-2,3,94,0,+
Cc1ccc2nc(N(CCN(C)C)C(=O)c3ccc4ccccc4c3)sc2c1,-7,7,102,0,+
Nc1c(C(=O)O)sc2nc(-c3ccccc3)cc(-c3ccc(Cl)cc3)c12,5,20,111,1,i
Cc1ccc(CNC(=S)NC2CCCCC2)cc1,7,.,108,0,i
Nc1nc2c(c(=O)[nH]1)C(c1ccccc1)C1=C(N2)c2ccccc2C1=O (configuration not stated),0,-14,106,1,i
O/C=c1\ccc2cccc3nc(C(F)(F)F)nc1c23,33*,19,115,-1,i
CC(C)N1CCN(Cc2ccc(Oc3ncccn3)cc2)CC1CCO (configuration not stated),-6,-5,91,0,+
CNCC(=O)Nc1c(C)n[nH]c1C,-1,-4,99,0,i
C1CCCN(c2nc3nonc3nc2N2CCCCCC2)CC1,0,3,103,-1,i
CCOC(=O)c1cnn(-c2nc(SC)nc3sc4c(c23)CCC4)c1N,6,80*,77,-1,i
O=C(CSc1nc2cc(Cl)ccc2s1)NC(=O)NCc1ccco1,6,57*,88,-2,i
CCOc1ccc(NC(=O)C2CC(=O)N3CCCN=C3S2)cc1 (configuration not stated),-4,50*,103,0,i
O=C(COC(=O)c1ccncc1)Nc1cccc(Cl)c1,8,46*,115,-2,i
COc1ccc(/C=C2\SC(=N)N(c3nccs3)C2=O)cc1OC,14,-4,87,0,i
Cc1cc(C)n2nc(CC(=O)NNC(=O)c3ccc(N(C)C)cc3)nc2n1,-6,3,97,0,+
CCOc1ccc(-c2nc3scc(-c4cccs4)c3c(=O)[nH]2)cc1,11,6,71*,0,i
CC(/C=N/NC(=O)CSc1nnc(SCc2ccccc2)s1)=C\c1ccco1,-4,48*,100,0,i
O=C(Nc1ccc2c(c1)CCC2)c1cc(S(=O)(=O)N2CCN(c3ccccc3)CC2)ccc1Cl,32*,55*,95,0,i
Cc1cccc(-c2cc3nc(-c4ccccc4)cc(N4CCC5(CC4)OCCO5)n3n2)c1,14,8,106,0,+
CCC(C)NS(=O)(=O)c1ccc(OCC(=O)NCc2ccco2)cc1 (configuration not stated),-2,-3,104,-1,i

# Bioassay records deposited in PubChem by several laboratories.
